Results taken from ChEMBL document CHEMBL3120073, “Simplified pretubulysin derivatives and their biological effects on cancer cells” (J Nat Prod, 2014).
Activity calls are given as the source filed them. The calls are words filed in the database; no cut-off is given here.

Legend:
MDA-MB-231 [1] = experiment: Cytotoxicity against human MDA-MB-231 cells at 1 to 1000 nM after 72 hrs by CellTitre-Blue assay; type: functional, cell-based
Method in brief: (§1)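 MDA-MB-231 cells in 96-well plates were exposed to serial dilutions (0.1–1000 nM) for 72 h. CellTiterBlue reagent was added for 2 h at 37 °C and fluorescence was read. Viability is expressed as % of mock-treated control, from which IC50 was taken. Three independent experiments, quadruplicate.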

Tubulin (Homo sapiens) [2] = target: T1, Tubulin (Homo sapiens) (UniProt P68371+Q9H4B7+P0DPH7+P68366+Q13509+Q71U36+P04350+Q3ZCM7+P07437+P68363+Q9BQE3+Q6PEY2+Q13885+Q9BVA1+Q9BUF5); experiment: Inhibition of tubulin polymerization in human T24 cells at 10 nM after 24 hrs by Hoechst 33342 staining-based immunohistochemistry; type: cell-based; conditions: T-24
Tubulin (Homo sapiens) [3] = target: T1, Tubulin (Homo sapiens); experiment: Inhibition of tubulin polymerization in human MDA-MB-231 cells assessed as disruption of tubulin cytoskeleton at 10 nM after 24 hrs by Hoechst 33342 staining-based immunohistochemistry; type: cell-based
Method in brief: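 MDA-MB-231 cells treated 24 h at 1, 10, 100 or 1000 nM, or DMSO 0.1%. Extracted 2 min in PIPES pH 6.8/MgCl2/EGTA/0.5% Triton buffer, fixed with 0.5% glutaraldehyde, reduced with NaBH4, blocked with 0.2% BSA. Anti-α-tubulin 1 h, then AlexaFluor 488 secondary plus Hoechst 33342 for 45 min. Imaged by laser scanning microscopy.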

MDA-MB-231 [4] = experiment: Antimigratory activity against human MDA-MB-231 cells at 1 uM after 18 hrs by wound healing assay; type: functional, cell-based
Method in brief: (§2)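 MDA-MB-231 grown to 100% confluence in 96-well plates (2 × 10^5 per well). A ~1 mm scratch was made, detached cells were washed off and compound or DMSO was added for 16–18 h. Cells were fixed in 4% formaldehyde, stained with crystal violet and imaged. Covered area was corrected by an unscratched-and-fixed 0% control and expressed relative to DMSO (100%). Three independent experiments, quintuplicate.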

PBMC = experiment: Cytotoxicity against human PBMC at 1 uM after 24 to 72 hrs by MTT assay; type: cell-based
MDA-MB-231 [5] = experiment: Cytotoxicity against human MDA-MB-231 cells after 72 hrs by CellTitre-Blue assay; type: functional, cell-based; conditions: MDA-MB-231, 72 h; method in brief: as §1
[6] = (§3) Induction of apoptosis in human CCRF-CEM VCR/R cells at 2.5 uM after 72 hrs by CellTitre-Blue assay relative to control; type: functional
Method in brief: (§4)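 CCRF-CEM-VCR-R cells treated 72 h at 2.5, 1, 0.1 or 0.01 μM; vincristine reference at 2.5 μM. Viability read by CellTiterBlue, reagent added for 2 h at 37 °C, fluorescence measured. Results given as percent of mock-treated control. Three independent experiments in quadruplicate, means ± SEM, t test.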

MDA-MB-231 [7] = experiment: Cell cycle arrest in human MDA-MB-231 cells assessed as accumulation at G2/M phase at 10 nM after 48 hrs by propidium iodide staining-based flow cytometry (reference value: 22%); type: functional
[8] = (§5) Induction of apoptosis in human CCRF-CEM VCR/R cells at 1 uM after 72 hrs by CellTitre-Blue assay relative to control; type: functional; method in brief: as §4
Tubulin (Homo sapiens) [9] = target: T1, Tubulin (Homo sapiens); experiment: Inhibition of tubulin polymerization in human T24 cells at 100 nM after 24 hrs by Hoechst 33342 staining-based immunohistochemistry; type: cell-based; conditions: T-24
Method in brief: (§6)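 Cells (MDA-MB-231, or T-24 bladder carcinoma) were treated for 24 h at 1–1000 nM, or with DMSO (0.1%). Monomers were extracted for 2 min (80 mM PIPES pH 6.8, 1 mM MgCl2, 5 mM EGTA, 0.5% Triton X-100), then fixed with 0.5% glutaraldehyde and reduced with NaBH4. Staining used BSA blocking, anti-α-tubulin, an AlexaFluor 488 secondary and Hoechst 33342, with confocal imaging.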

MDA-MB-231 [10] = experiment: Cell cycle arrest in human MDA-MB-231 cells assessed as accumulation at G2/M phase at 100 nM after 48 hrs by propidium iodide staining-based flow cytometry (reference value: 22%); type: functional
MDA-MB-231 [11] = experiment: Cell cycle arrest in human MDA-MB-231 cells assessed as accumulation at G2/M phase at 10 nM after 48 hrs by propidium iodide staining-based flow cytometry; type: functional
CCRF-CEM VCR/R [12] = experiment: as §3; type: functional; method in brief: as §4
MDA-MB-231 [13] = experiment: Antimigratory activity against human MDA-MB-231 cells assessed as reduction in wound closure at 100 nM after 18 hrs by wound healing assay; type: functional; method in brief: as §2
Tubulin (Homo sapiens) [14] = target: T1, Tubulin (Homo sapiens); experiment: Inhibition of tubulin polymerization in human MDA-MB-231 cells assessed as disruption of tubulin cytoskeleton at 100 nM after 24 hrs by Hoechst 33342 staining-based immunohistochemistry; type: cell-based; method in brief: as §6
MDA-MB-231 [15] = experiment: Cell cycle arrest in human MDA-MB-231 cells assessed as reduction in G1 phase at 100 nM after 48 hrs by propidium iodide staining-based flow cytometry; type: functional
[16] = Cytotoxicity against human HMEC1 cells after 72 hrs by crystal violet staining assay; type: functional, cell-based; conditions: HMEC-1, 72 h
CCRF-CEM = experiment: Induction of apoptosis in human CCRF-CEM cells at 1 to 100 nM after 48 hrs by propidium iodide staining-based flow cytometry; type: functional, cell-based
Method in brief: (§7)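 CCRF-CEM or CCRF-CEM-VCR-R cells were treated for 48 h. Cells were permeabilized in hypotonic propidium iodide solution and analysed by flow cytometry in logarithmic mode. Apoptosis was scored as the sub-G1 (DNA fragmentation) percentage.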

[17] = Induction of apoptosis in human CCRF-CEM VCR/R cells assessed as cell viability at 2.5 uM after 72 hrs by CellTitre-Blue assay relative to control; type: functional; conditions: read-out: Activity
Method in brief: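 Vincristine-resistant CCRF-CEM-VCR-R cells in 96-well plates were treated for 72 h at 0.01, 0.1, 1 or 2.5 μM. Viability was read by CellTiterBlue as % of mock-treated control. Three independent experiments, quadruplicate; t test.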

[18] = Induction of apoptosis in human CCRF-CEM VCR/R cells at 1 uM after 48 hrs by propidium iodide staining-based flow cytometry; type: functional; method in brief: as §7
CCRF-CEM VCR/R [19] = experiment: as §5; type: functional; method in brief: as §4

CC[C@H](C)[C@H](NC(=O)[C@H]1CCCCN1C)C(=O)N(C)[C@H](CCc1nc(C(=O)N[C@@H](Cc2ccccc2)C[C@H](C)C(=O)O)cs1)C(C)C
Activity (MDA-MB-231 [1]): Active | inhibition (Tubulin (Homo sapiens) [2]): Active | inhibition (Tubulin (Homo sapiens) [3]): Active | Activity (MDA-MB-231 [4]): Active | Activity (PBMC): Toxic | IC50 (MDA-MB-231 [5]): 0.6 nM | Activity [6]: 30% | Activity (MDA-MB-231 [7]): >30% | Activity [8]: 70%

CC[C@H](C)[C@H](NC(=O)[C@H]1CCCCN1C)C(=O)N(C)[C@H](CCc1cccc(C(=O)N[C@@H](Cc2ccccc2)C[C@H](C)C(=O)O)c1)C(C)C
Activity (MDA-MB-231 [1]): Active | inhibition (Tubulin (Homo sapiens) [9]): Active | Activity (MDA-MB-231 [4]): Active | Activity (MDA-MB-231 [10]): 33% | Activity (MDA-MB-231 [11]): inactive | IC50 (MDA-MB-231 [5]): 100 nM | Activity (CCRF-CEM VCR/R [12]): Active | Activity (MDA-MB-231 [13]): inactive | inhibition (Tubulin (Homo sapiens) [14]): Active | Activity (MDA-MB-231 [15]): Active | EC50 [16]: 13.2 nM

CC[C@]1(O)C[C@H]2CN(CCc3c([nH]c4ccccc34)[C@@](C(=O)OC)(c3cc4c(cc3OC)N(C=O)[C@H]3[C@@](O)(C(=O)OC)[C@H](OC(C)=O)[C@]5(CC)C=CCN6CC[C@]43[C@@H]65)C2)C1 [VINCRISTINE]
Activity (CCRF-CEM): Active | viability at 2.5 µM [17]: 80% | IC50 (MDA-MB-231 [5]): 1.6 nM | Activity [18]: 20%

CC[C@H](C)[C@H](NC(=O)[C@H]1CCCCN1C)C(=O)N(C)[C@H](CCc1nc(C(=O)N[C@H](CCC(=O)O)Cc2ccccc2)cs1)C(C)C
Activity (MDA-MB-231 [1]): Active | inhibition (Tubulin (Homo sapiens) [2]): Active | inhibition (Tubulin (Homo sapiens) [3]): Active | Activity (MDA-MB-231 [4]): Active | Activity (MDA-MB-231 [10]): 60% | Activity (MDA-MB-231 [11]): inactive | IC50 (MDA-MB-231 [5]): 10.1 nM | Activity (CCRF-CEM VCR/R [12]): Active | Activity (MDA-MB-231 [13]): 35% | Activity (MDA-MB-231 [15]): Active | Activity (CCRF-CEM VCR/R [19]): Active | EC50 [16]: 4.4 nM
